Laboratory results published in ChEMBL document CHEMBL2057117, “Oxoquinoline acyclonucleoside phosphonate analogues as a new class of specific inhibitors of human immunodeficiency virus type 1” (Bioorg Med Chem Lett, 2012).

Legend:
[1] = system: Human immunodeficiency virus 1; assay: Antiviral activity against R5-tropic Human immunodeficiency virus 1 Ba-L subtype B infected in human PBMC assessed as inhibition of viral replication after 7 days by ELISA; assay type: functional, organism-based; details: 168 h
Outline: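 Phytohemagglutinin-stimulated PBMCs (2–3 days), then kept in medium with recombinant human IL-2, infected with HIV-1 Ba-L (R5-tropic, subtype B) and treated with a range of concentrations (µM). After 7 days, p24 antigen in culture supernatants was measured by capture ELISA. EC50 is the concentration reducing replication 50% versus infected controls. Mean ± SD of three independent experiments. AZT positive control.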

[2] = Cytotoxicity against human PBMC after 7 days by XTT assay; assay type: cell-based; details: PBMC (peripheral blood mononuclear cells)
Outline: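 Confluent PBMCs were exposed to a range of compound concentrations for 7 days, and viability was then read by XTT. CC50 is the concentration giving 50% cytotoxicity relative to untreated controls. Mean ± SD of three independent experiments.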

[3] = Selectivity ratio of CC50 for human PBMC to EC50 for R5-tropic Human immunodeficiency virus 1 Ba-L subtype B
Outline: (§1)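 Selectivity index is calculated as CC50 (XTT viability in PBMCs, 7 days) divided by EC50 (p24 ELISA, HIV-1 Ba-L-infected PBMCs, 7 days).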

[4] = system: Human immunodeficiency virus 1; assay: Antiviral activity against Human immunodeficiency virus 1 infected in human PBMC assessed as inhibition of viral replication; assay type: functional, organism-based
Outline: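 Human PBMCs stimulated with phytohemagglutinin for 2–3 days, then kept in medium with recombinant human IL-2. Cells infected with HIV-1 Ba-L (R5-tropic, subtype B) and exposed to a range of compound concentrations for seven days. Supernatant p24 antigen measured by capture ELISA. EC50 is the concentration giving 50% less replication than infected controls. Mean ± SD of three independent experiments.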

[5] = biological target: Human immunodeficiency virus type 1 reverse transcriptase (Human immunodeficiency virus 1, UniProt Q72547); assay: Inhibition of Human immunodeficiency virus 1 reverse transcriptase
[6] = Selectivity ratio of CC50 for human PBMC to EC50 for Human immunodeficiency virus 1 Ba-L; outline: as §1
[7] = system: Human immunodeficiency virus 1; assay: Antiviral activity against Human immunodeficiency virus 1 Ba-L infected in macrophages assessed as inhibition of viral replication; assay type: functional, organism-based

Row | EC50 [1] [µM] | SMILES | CC50 at 168 h [2] [µM] | Ratio CC50/EC50 [3] | EC50 [4] [µM] | Ki [5] [µM] | Ratio CC50/EC50 [6] | EC50 [7] [µM]
1 | 8.1 | CCOC(=O)c1cn(CP(=O)(OC(C)C)OC(C)C)c2ccc(Cl)cc2c1=O | 1240 | 152.4 |  |  |  | 
2 | 7.3 | CCOC(=O)c1cn(CP(=O)(OC(C)C)OC(C)C)c2ccccc2c1=O | 2310 | 316.4 |  |  |  | 
3 | 21 | CCOC(=O)c1cn(CP(=O)(OC(C)C)OC(C)C)c2cc(Cl)ccc2c1=O | 828 | 39.4 |  |  |  | 
4 | 56 | CCOC(=O)c1cn(CP(=O)(OC(C)C)OC(C)C)c2ccc(Br)cc2c1=O | 802 | 14.3 |  |  |  | 
5 | 61.2 | CCOC(=O)c1cn(CP(=O)(OC(C)C)OC(C)C)c2cc(Br)ccc2c1=O | 731 | 11.9 |  |  |  | 
6 | 0.4 | CCOC(=O)c1cn(CP(=O)(OC(C)C)OC(C)C)c2ccc(F)cc2c1=O | 2500 | 6240 |  |  |  | 
7 | 0.2 | CCOC(=O)c1cn(CP(=O)(OC(C)C)OC(C)C)c2cc(F)ccc2c1=O | 2940 | 14675 |  |  |  | 
8 | 21.3 | CCOC(=O)c1cn(CP(=O)(OC(C)C)OC(C)C)c2ccc(C)cc2c1=O | 1320 | 61.3 |  |  |  | 
9 | 9 | CCOC(=O)c1cn(CP(=O)(OC(C)C)OC(C)C)c2cc(C)ccc2c1=O | 1120 | 123.9 |  |  |  | 
10 | 38 | CCOC(=O)c1cn(CP(=O)(OC(C)C)OC(C)C)c2ccc([N+](=O)[O-])cc2c1=O | 931 |  |  |  |  | 
11 | 22 | CCOC(=O)c1cn(CP(=O)(OC(C)C)OC(C)C)c2cc([N+](=O)[O-])ccc2c1=O | 812 | 36.9 |  |  |  | 
12 |  | O=C(O)c1cn([C@@H]2O[C@H](CO)[C@@H](O)[C@H]2O)c2ccc(Cl)cc2c1=O |  |  | 1.5 | 0.5 | 1134 | 4.9
13 | 0.16 | Cc1cn([C@H]2C[C@H](N=[N+]=[N-])[C@@H](CO)O2)c(=O)[nH]c1=O [ZIDOVUDINE] | 128 |  |  |  |  | 
